# From PubChem BioAssay
# In the library only some 3.9% were active in any assay of this set; here they are far more common.
# TAAR1 ag: agonists of human TAAR1; activation, % at 3 µM; 0.99% of 360,000 active; Q96RJ0; CHO RD-HGA16 TAAR1, Fluo-8 calcium fluorescence; vehicle wells 0%, saturating PEA agonist 100%; AID 624467;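 active means activation above the mean activation of all test compounds in the run plus 3 SD, cut at about 38% in these data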
# Target sequence (Q96RJ0 whole entry, looked up): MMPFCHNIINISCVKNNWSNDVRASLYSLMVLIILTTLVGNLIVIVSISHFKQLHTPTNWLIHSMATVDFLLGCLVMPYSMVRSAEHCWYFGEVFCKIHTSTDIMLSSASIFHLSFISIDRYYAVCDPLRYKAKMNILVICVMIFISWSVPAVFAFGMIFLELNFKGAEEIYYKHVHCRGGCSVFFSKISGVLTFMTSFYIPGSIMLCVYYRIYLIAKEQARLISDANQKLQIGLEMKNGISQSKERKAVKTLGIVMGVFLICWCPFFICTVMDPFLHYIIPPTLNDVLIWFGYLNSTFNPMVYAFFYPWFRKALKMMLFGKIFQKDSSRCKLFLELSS
#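 Signal – calcium-sensitive Fluo-8 signal, excitation 470-495, emission 515-575 nm · System – RD-HGA16 (CHO) cells co-expressing Gα16 and hTAAR1 · Incubation – 17-24 h seeding, 75 min 37 °C dye, 30 min RT · Compound dosing – 3 µM single concentration · Repeats – no replicates (n 1)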
# OX1R antag-1: antagonists of human orexin 1 receptor (OX1R); OX1R-expressing cells, FRET antagonist read-out; 1.8% of 330,000 active; inhibition, % at 6.6 µM; AID 485270; in the data active means inhibition mostly above about 38%, no sharp cut-off; inactive means mostly below about 40%
# OX1R antag-2: antagonists of human orexin 1 receptor; O43613; CHO/OX1R cells, Fluo-8 calcium fluorescence, orexin A; inhibition, % at 5 µM; 0.43% of 330,000 active;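 active means inhibition above its plate's threshold, mean inhibition of all tested compounds on the plate plus 3 SD, cut at about 37% in these data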
# TAAR1 antag: antagonists of human TAAR1 | AID 624466 | CHO RD-HGA16 TAAR1, Fluo-8 calcium fluorescence, antagonist | 1.5% of 360,000 active | inhibition, % at 3 µM | Q96RJ0;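 active means inhibition above a per-plate cutoff, the mean inhibition of test compounds on that plate plus 3 SD, cut at about 49% in these data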
#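 Test system: CHO RD-HGA16 cells bearing hTAAR1 | Reagent: β-PEA, EC80 | Compound dosing: 3 µM, single point | Schedule: Dye loading 75 min at 37 °C, then 30 min room temperature | Signal: Calcium fluorescence with Fluo-8 | Evaluation: Percent inhibition of PEA-evoked calcium signal, max/basal emission ratio | Control set: DMSO-only wells and EC80 β-PEA-stimulated wells | Repeats: Singlicate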
# CHO parental Ca: signal in parental CHO cells, OX1R antagonist counter-screen; parental CHO-K1, ATP-induced calcium, Fluo-8 fluorescence; inhibition, % at 5.6 µM; 0.63% of 330,000 active;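 active means inhibition above that plate's mean sample inhibition plus 3 SD, cut at about 26% in these data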
#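 Material – parental CHO cells · Reagent – ATP stimulus · Compound – single nominal dose of 5.6 µM per compound · Detection – Fluo-8 fluorescence · Read-out basis – percent inhibition of calcium signal · Controls – ATP-challenged DMSO wells low, unchallenged DMSO wells high · Repeats – no replicates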
# Numbers stand for hits; . = inactive; / = no result given.
SMILES,TAAR1 ag,OX1R antag-1,OX1R antag-2,TAAR1 antag,CHO parental Ca
CC1(C(=O)Nc2ccc3[nH]ncc3c2)CCN1C(=O)Cc1ccc(-c2ccccc2)cc1 (stereo not given),.,/,/,50,/
OCCC(N1CCOCC1)C(O)(c1ccccc1)c1ccccc1 (stereo not given),.,/,/,.,/
CCOC(=O)c1c(C)[nH]c2c1cc(O)c1ccccc12,.,43.1,.,.,.
Cc1oc(-c2ccccc2Cl)nc1CS(=O)CC(=O)NCCc1ccccc1 (stereo not given),38,.,.,.,.
O=C(NC(=S)NCCc1ccccc1)c1cccc(Cl)c1,.,.,.,.,.
Cc1c(C(=O)N2CCN(c3ncccn3)CC2)oc2ccc(Cl)cc12,.,.,.,.,.
O=[N+]([O-])c1c(NCc2ccco2)ccc2nonc12,.,68,.,.,.
Cc1cc(-c2ccccc2)n[nH]1,.,.,.,.,.
O=[N+]([O-])c1c(Nc2ccccc2)ccc2nonc12,.,64,.,.,.
COc1cc(/C=N/NC(=O)Cc2ccccc2)ccc1Oc1ccc([N+](=O)[O-])cc1[N+](=O)[O-],.,.,.,.,29
CN(C)NC(=O)c1ccc([N+](=O)[O-])s1,.,67,.,.,.
Cc1cc(C)c(N(C(=O)CN2C(=O)c3ccccc3S2(=O)=O)C(C(=O)NCC2CCCO2)c2ccc(F)cc2)c(C)c1 (stereo not given),.,.,.,52,.
O=C(OCc1ccccc1)N1Cc2ccnnc2CC1c1ccccc1Br (stereo not given),.,/,/,.,/
Cc1ccc(CN2CC=CS2(=O)=O)cc1,.,/,/,.,/
Cc1ccc(S(=O)(=O)NCC(=O)NCC(=O)NCCc2ccc(Cl)cc2)cc1C,.,/,/,.,/
COC(=O)c1c(NC(=O)c2ccco2)sc(C)c1C,.,59,.,.,.
CCOC(=O)C1=C(C)NC(C)=C(C(=O)OCC)C1C(=O)OCC(=O)NCc1ccccc1,.,.,.,.,.
CCCNC(=O)C[C@H]1CC[C@@H]2[C@H](COC[C@@H](O)CN2C(=O)c2ccccn2)O1,.,/,/,.,/
CCOC(=O)c1c(S(=O)(=O)N2c3ccccc3CC2C)c(C)n(C)c1C (stereo not given),.,.,.,.,.
CCC(=O)NC(Nc1sc2c(c1C(=O)OC)CCCC2)(C(F)(F)F)C(F)(F)F,40,.,.,64,46
COc1ccccc1NS(=O)(=O)c1cccc(NC(=O)c2cncc(Br)c2)c1,.,.,.,51.4,.
N=c1n(Cc2ccccc2)c2ccccc2n1CC(O)COc1ccc(Cl)cc1Cl (stereo not given),47,/,/,.,/
Cc1cccc(C)c1NC(=O)C(C1CC1)n1c(-c2ccc(-c3ccccc3)cc2)nc2ccccc21 (stereo not given),.,/,/,.,/
Cc1cc2sc3ccccc3c(=O)c2c(C)c1O,.,69,.,.,.
CCCCc1c(-c2cccc(OC)c2)ncn1CCc1ccccc1OC,.,/,/,56,/
SMILES,TAAR1 ag,OX1R antag-1,OX1R antag-2,TAAR1 antag,CHO parental Ca
C/C(=C/c1oc2ccc(O)cc2c1[N+](=O)[O-])N(C)C,.,.,.,.,.
Cc1ccc(S(=O)(=O)N2C[C@H]3C(=O)C[C@@H](c4ccc(Cl)cc4)N(S(=O)(=O)c4ccccc4C)[C@H]3C[C@H]2c2ccc(Cl)cc2)cc1,.,/,/,.,/
CC(C)C1O/C(=N/C(=O)Nc2ccc(Cl)c(Cl)c2)NC1=O (stereo not given),.,.,.,.,44
COc1cccc(/C=N/Nc2nnc(C)n2N)c1OCc1ccccc1Cl,.,67,.,.,.
COc1ccc(N2C(=O)C(Cl)=C(Nc3ccccc3OC)C2=O)cc1,.,.,.,.,.
c1ccc2c(c1)[nH]c1c(N3CCC4(CC3)OCCO4)ncnc12,/,66,.,/,60
COc1ccccc1C(=O)NCCn1ccc2ccccc21,.,70,.,.,.
Cc1noc(C)c1S(=O)(=O)N(C)C[C@@H]1OCc2cnnn2CCCC(=O)N([C@@H](C)CO)C[C@@H]1C,.,/,/,.,/
CCN(c1ccccc1)S(=O)(=O)c1ccc(OC)c(NC(=O)Cc2ccccc2OC)c1,.,.,.,.,.
N/C(=N\OC(=O)Oc1ccccc1)c1ccc([N+](=O)[O-])cc1,.,67,.,.,.
Cc1ccc(CN2CCC(C)(Oc3cccc(Cl)c3)C2)cc1 (stereo not given),.,/,/,.,/
COc1ccc(Cn2ccnc2SCC(=O)Nc2ccc(F)cc2F)cc1,.,/,/,.,/
O=C(c1nnsc1S(=O)c1ccc(Cl)cc1)N1CCOCC1 (stereo not given),.,/,/,.,/
COc1ccc(NC(=O)CCCSc2nc(-c3ccco3)cc(C(F)(F)F)n2)cc1OC,.,66,.,.,.
COc1ccccc1NC(=O)c1cc2cc(Br)ccc2cc1O,.,.,.,.,45
Cc1cccc2nc(-c3ccccc3)c(-c3ccc(CN4CCC5(CC4)CNc4ccccc45)cc3)nc12,.,/,/,.,/
O=C(Cn1nc(C(=O)O)c2ccccc2c1=O)Nc1cccc(S(=O)(=O)N2CCCCCC2)c1,.,.,43,.,32
COc1cccc(CNC(=O)[C@H]2CCCN2C(=O)[C@H]2CCCN2C(=O)c2ccccc2C(F)(F)F)c1,.,/,/,.,/
CN1CCN(c2ccc(Nc3ccnc4cc(Cl)ccc34)cc2)CC1,.,.,.,.,.
O=S(=O)(Nc1cccnc1)c1ccccc1,.,.,.,.,.
CC(=O)Nc1cccc(NC(=O)c2cccc3cccnc23)c1,.,70.8,.,.,.
CC(=O)N1CCN(c2ccc(NCc3ccc(-c4ccc(Br)cc4)o3)cc2)CC1,.,.,.,58,.
CC1CCCN(c2cccc3c2S(=O)(=O)N(Cc2cccc(F)c2)[C@@H](C)[C@H](c2ccccc2)O3)C1 (stereo not given in full),.,/,/,.,/
Cc1c(C(=O)OCC(=O)N(C)Cc2ccc(Cl)cc2)oc2ccccc12,.,53.3,.,.,.
O=C(O)COc1ccccc1/C=N/Nc1ccc(S(=O)(=O)N2CCOCC2)cc1[N+](=O)[O-],.,63,.,.,.
OC[C@@H]1CN(Cc2ccc3c(c2)OCO3)C[C@H](n2cnc3c(NCc4ccc(F)cc4)ncnc32)O1,.,/,/,.,/
COc1ccc(NC(=O)CON=CC(=O)Nc2ccc(C)cc2)c(OC)c1,.,.,.,.,.
Cc1c(NC(=O)c2cc(-c3ccc(F)cc3)on2)c(=O)n(-c2ccccc2)n1C,.,.,.,.,.
CCOCCCn1c(=NC(C)=O)c(C(=O)OCC)cc2c(=O)n3ccccc3nc21,.,58.6,.,.,.
COc1cccc(-c2nc(NCc3ccccc3)c3ccccc3n2)c1O,.,37,.,.,.
